Calls of active or inactive are those of the source. The calls are words filed in the database; no cut-off is given here.

By IC50 is commonly meant the concentration that inhibits the measured activity by half.

System in one assay: not listed separately
In words: Inhibition of Mycobacterium tuberculosis TMPK expressed in Escherichia coli BLi5 using dTMP as substrate in presence of ATP by spectrophotometric based LDH/PK/nucleoside diphosphate kinase enzyme coupled assay. The method, boiled down: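 Wild-type enzyme from pHL50 in E. coli BLi5, purified by Blue-Sepharose then gel filtration. IC50 fit to four-parameter logistic of % inhibition.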
Consider `Cc1cn(C2CCN(Cc3cccc4ccccc34)CC2)c(=O)[nH]c1=O`, for which the IC50 was found to be 38 µM.
On the same count and under the same terms, next, `COc1ccc(CN2CCC(n3cc(C)c(=O)[nH]c3=O)CC2)cc1`: 113 µM; `Cc1cn(C2CCN(Cc3ccoc3)CC2)c(=O)[nH]c1=O`: 254 µM; `Cc1cn(C2CCN(CCc3cccc(Oc4ccccc4)c3)CC2)c(=O)[nH]c1=O`: 11 µM.
Still for that read-out and setting: next, `Cc1cn(CC2CCN(Cc3ccc(Oc4ccccc4)cc3)CC2)c(=O)[nH]c1=O`: greater than 2000 µM; `Cc1cn(C2CCN(Cc3ccnc4ccccc34)CC2)c(=O)[nH]c1=O`: 25 µM.
Still for that read-out and setting: the result for `Cc1cn(C2CCN(Cc3ccc(N(C)C)cc3)CC2)c(=O)[nH]c1=O` reads 328 µM.
As for `Cc1cccc(CN2CCC(n3cc(C)c(=O)[nH]c3=O)CC2)c1`, the IC50 is 72 µM.
The same measure, in the same setting: next, `Cc1cn(C2CN(CCCc3cccc(Oc4ccccc4)c3)C2)c(=O)[nH]c1=O`: 1140 µM.
Same read-out and setting: next, `Cc1cn(C2CCN(Cc3ccco3)CC2)c(=O)[nH]c1=O`: 114 µM; `Cc1cn(C2CN(CCc3cccc(Oc4ccccc4)c3)C2)c(=O)[nH]c1=O`: 1910 µM; `Cc1cn(C2CCN(Cc3ccc(Cl)cc3)CC2)c(=O)[nH]c1=O`: 40 µM.
The same measure, in the same setting: next, `Cc1cn(C2CCN(Cc3cccc(C(=O)O)n3)CC2)c(=O)[nH]c1=O`: 143 µM; `Cc1cn(C2CCN(C(=O)c3cccc(Oc4ccccc4)c3)CC2)c(=O)[nH]c1=O`: 235 µM.
For the compound `Cc1cn(C2CCN(Cc3ccc(C#N)cc3)CC2)c(=O)[nH]c1=O`, the IC50 worked out at 35 µM.
The same measure, in the same setting: next, `Cc1cn(C2CCN(Cc3nccc4ccccc34)CC2)c(=O)[nH]c1=O`: 27 µM; `Cc1cn(C2CCN(Cc3ccccn3)CC2)c(=O)[nH]c1=O`: 96 µM; `Cc1cn(C2CCN(Cc3cnc4ccccc4c3)CC2)c(=O)[nH]c1=O`: 17 µM.
On the same count and under the same terms, next, `Cc1cn(C2CCN(Cc3cc4ccccc4o3)CC2)c(=O)[nH]c1=O`: 23 µM; `Cc1cn(C2CCN(Cc3cccnc3)CC2)c(=O)[nH]c1=O`: 75 µM.
On the same count and under the same terms, next, `Cc1cn(C2CCN(Cc3cc4ccccc4cn3)CC2)c(=O)[nH]c1=O`: 26 µM; `Cc1cn(C2CN(Cc3ccc(Oc4ccccc4)cc3)C2)c(=O)[nH]c1=O`: 832 µM.
`Cc1cn(C2CCN(Cc3ccc(C(=O)O)cc3)CC2)c(=O)[nH]c1=O`: the IC50 came out at 141 µM.
Same read-out and setting: the result for `Cc1cn(C2CCN(Cc3ccncc3)CC2)c(=O)[nH]c1=O` reads 49 µM.
In the case of `Cc1cn(C2CCN(Cc3ccccc3)CC2)c(=O)[nH]c1=O`, the IC50 was 138 µM.
Same read-out and setting: next, `Cc1cn(C2CCN(Cc3cncc4ccccc34)CC2)c(=O)[nH]c1=O`: 25 µM.
Same read-out and setting: next, `Cc1cn(C2CCN(Cc3cc(Oc4ccccc4)c4ccc(Cl)cc4n3)CC2)c(=O)[nH]c1=O`: 1.8 µM.
On the same count and under the same terms, next, `Cc1cn(C2CCN(Cc3ccc4ccccc4c3)CC2)c(=O)[nH]c1=O`: 20 µM.
On to `Cc1cn(C2CCN(CC3CCCCC3)CC2)c(=O)[nH]c1=O`, for which the IC50 stood at 1120 µM.
Still for that read-out and setting: the result for `Cc1cn(C2CN(Cc3cccc(Oc4ccccc4)c3)C2)c(=O)[nH]c1=O` reads 944 µM.
The same measure, in the same setting: next, `Cc1ccc(CN2CCC(n3cc(C)c(=O)[nH]c3=O)CC2)cc1`: 168 µM; `Cc1cn(C2CCN(Cc3cccc(Oc4ccccc4)c3)CC2)c(=O)[nH]c1=O`: 6.1 µM; `Cc1cn(C2CCN(C(=O)c3ccc(Oc4ccccc4)cc3)CC2)c(=O)[nH]c1=O`: 353 µM.
As for `Cc1cn(C2CCN(Cc3ccc(Oc4ccccc4)cc3)CC2)c(=O)[nH]c1=O`, the IC50 worked out at 29 µM.

The test system of another assay is Mycobacterium tuberculosis. In words: Inhibition of Mycobacterium tuberculosis TMPK expressed in Escherichia coli BLi5 at 0.8 mM using dTMP as substrate in presence of ATP by spectrophotometric based LDH/PK/nucleoside diphosphate kinase enzyme coupled assay.
For `Cc1cn(CC2CCN(Cc3cccc(Oc4ccccc4)c3)CC2)c(=O)[nH]c1=O`, the inhibition entry was “inactive”.
